Experimental data: ChEMBL document CHEMBL4393661, “PRODRUGS FOR NITROREDUCTASE BASED CANCER THERAPY- 2: Novel amide/Ntr combinations targeting PC3 cancer cells” (Eur J Med Chem, 2019)

Columns and labels:
Putative nitroreductase [1] = target: T1, Putative nitroreductase (Staphylococcus saprophyticus subsp. saprophyticus (strain ATCC 15305 / DSM20229 / NCIMB 8711 / NCTC 7292 / S-41), UniProt Q4A0P1); test: (§1) Prodrug conversion assessed Staphylococcus saprophyticus nitroreductase expressed in Escherichia coli-mediated N,N'-(cyclohexane-1,4-diyl)bis(4-aminobenzamide) formation by measuring retention time at 100 uM incubated for 15 mins in presence of FDH cofactor regeneration system by HPLC analysis; format: ADME; conditions: 0.25 h
T1 sequence (Q4A0P1 whole entry): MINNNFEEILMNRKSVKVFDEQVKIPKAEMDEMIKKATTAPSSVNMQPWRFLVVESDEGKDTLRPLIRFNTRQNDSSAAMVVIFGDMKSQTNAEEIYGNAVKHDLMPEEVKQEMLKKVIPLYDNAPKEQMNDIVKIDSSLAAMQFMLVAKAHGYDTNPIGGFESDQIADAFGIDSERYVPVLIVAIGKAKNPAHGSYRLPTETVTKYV
Outline: (§2)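 This was a coupled regeneration reaction: 100 µM substrate in Tris/Cl pH 7.5 with 5–15% DMSO, plus 100 µM NADH, 10 µM NAD+, 0.1 mg/mL BSA, 200 µM sodium formate, 30 µg/mL Ssap-NtrB and 30 µg/mL Candida methylica FDH, at 25 °C. Aliquots were taken over time, quenched 1:1 with cold acetonitrile and analysed by C18 HPLC using program II (20→80→20% ACN). Peak areas were read at 254 and 340 nm.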

Putative nitroreductase [2] = target: T1, Putative nitroreductase; test: Substrate activity at Staphylococcus saprophyticus nitroreductase expressed in Escherichia coli assessed as retention time […] at 100 uM by HPLC analysis (0 to 5 mins at 20 % ACN, 15 to 22 min at 80% ACN, 27-32 AT 20% ACN); format: ADME
Putative nitroreductase [3] = target: T1, Putative nitroreductase; test: Substrate activity at Staphylococcus saprophyticus nitroreductase expressed in Escherichia coli assessed as retention time in the presence of NADPH at 100 uM by HPLC analysis (0 to 5 mins at 20% ACN, 25 to 35 min at 80% ACN, 40 to 45 min at 20% ACN); format: ADME
Putative nitroreductase [4] = target: T1, Putative nitroreductase; test: Prodrug conversion assessed Staphylococcus saprophyticus nitroreductase expressed in Escherichia coli-mediated N,N'-(cyclohexane-1,4-diyl)bis(4-aminobenzamide) formation at 100 uM incubated for 15 mins by HPLC analysis; format: ADME; conditions: 0.25 h
[5] = Cytotoxicity against human HUVEC cells assessed as cell viability at 9 to 150 uM measured after 48 hrs by MTT assay relative to control; format: cell-based; conditions: read-out: Activity
Outline: (§3)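 Hep3B and HUVEC cells were grown in high-glucose medium with 10% heat-inactivated FBS and 2 mM glutamine at 37 °C in 5% CO2. Cells were seeded at 5x10^4 per well and left 24 h to attach. They were then exposed for 48 h to 150, 75, 39, 19 and 9 µM, with 1% DMSO as vehicle control. Viability was read by MTT at 550 nm as (OD sample/OD control)×100.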

Putative nitroreductase [6] = target: T1, Putative nitroreductase; test: as §1, with “time of metabolite” for “time”; format: ADME; conditions: 0.25 h; outline: as §2
Putative nitroreductase [7] = target: T1, Putative nitroreductase; test: Prodrug conversion assessed Staphylococcus saprophyticus nitroreductase expressed in Escherichia coli-mediated 4-(hydroxyamino)-N-(4-(4-nitrobenzamido)cyclohexyl)benzamide formation at 100 uM incubated for 15 mins by HPLC analysis; format: ADME; conditions: 0.25 h
Putative nitroreductase [8] = target: T1, Putative nitroreductase; test: Prodrug conversion assessed Staphylococcus saprophyticus nitroreductase expressed in Escherichia coli-mediated N,N'-(cyclohexane-1,4-diyl)bis(4-(hydroxyamino)benzamide) formation at 100 uM incubated for 15 mins by HPLC analysis; format: ADME; conditions: 0.25 h
[9] = Cytotoxicity against human Hep3B cells assessed as cell viability at 9 to 150 uM measured after 48 hrs by MTT assay relative to control; format: cell-based, Hep 3B2; conditions: read-out: Activity; outline: as §3
[10] = target: T2, Staphylococcus saprophyticus nitroreductase (Staphylococcus saprophyticus subsp. saprophyticus (strain ATCC 15305 / DSM20229 / NCIMB 8711 / NCTC 7292 / S-41), UniProt Q4A0P1); test: Substrate activity at Staphylococcus saprophyticus nitroreductase expressed in Escherichia coli assessed as half life […] at 100 uM by HPLC analysis (0 to 5 mins at 20% ACN, 25 to 35 min at 80% ACN, 40 to 45 min at 20% ACN); format: ADME
T2 sequence (Q4A0P1 whole entry): T1 sequence (Q4A0P1 whole entry)

Putative nitroreductase [11] = target: T1, Putative nitroreductase; test: as §1, with “4-amino-N-(4-(4-(hydroxyamino)benzamido)cyclohexyl)benzamide” for “N,N'-(cyclohexane-1,4-diyl)bis(4-aminobenzamide)”; format: ADME; conditions: 0.25 h; outline: as §2
Putative nitroreductase [12] = target: T1, Putative nitroreductase; test: as §1, with “N,N'-(cyclohexane-1,4-diyl)bis(4-(hydroxyamino)benzamide)” for “N,N'-(cyclohexane-1,4-diyl)bis(4-aminobenzamide)”; format: ADME; conditions: 0.25 h; outline: as §2
PC-3 [13] = test: Cytotoxicity against human PC3 cells assessed as reduction in cell viability measured after 48 hrs in presence of Staphylococcus saprophyticus nitroreductase and NADH by SRB assay; format: cell-based; conditions: PC-3, 48 h
Outline: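 Prodrug at 180, 18 or 1.8 nM was premixed with Ssap-NtrB (31 µg/mL final) and NADH (600 µM final; 900 µM for CB1954) in 25 mM Tris-HCl pH 7.5, then added for 48 h under aerobic conditions. Cells were fixed with 12.5% TCA, stained with SRB and read at 492 nm, in triplicate.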

Putative nitroreductase [14] = target: T1, Putative nitroreductase; test: Prodrug conversion assessed Staphylococcus saprophyticus nitroreductase expressed in Escherichia coli-mediated 4-amino-N-(4-(4-(hydroxyamino)benzamido)cyclohexyl)benzamide formation at 100 uM incubated for 15 mins by HPLC analysis; format: ADME; conditions: 0.25 h
[15] = Cytotoxicity against human PC3 cells assessed as cell viability at 9 to 150 uM measured after 48 hrs by MTT assay relative to control; format: cell-based, PC-3; conditions: read-out: Activity
Outline: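 They were treated for 48 h at 9, 18, 39, 78 and 150 µM, with 1% DMSO as vehicle control. Viability was read by MTT at 550 nm.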

[16] = Solubility of the compound in 15% DMSO; format: physicochemical
PC-3 [17] = test: Cytotoxicity in human PC3 cells assessed as reduction in cell viability at 180 nM measured after 48 hrs by SRB assay; format: cell-based; conditions: pc-3, 48 h, 0.18 µM
Outline: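 They were exposed for 48 h to prodrug alone at 180 nM final, without enzyme or NADH, with 25 mM Tris-HCl as vehicle control. Cells were fixed with 12.5% TCA for 1 h at 4 °C, stained with 0.4% SRB and read at 492 nm as % cell survival, in triplicate.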

Putative nitroreductase [18] = target: T1, Putative nitroreductase; test: Prodrug conversion assessed as Staphylococcus saprophyticus nitroreductase mediated P2 metabolite formation in presence of FDH cofactor regeneration system at 100 uM by HPLC analysis; format: ADME; conditions: isolated protein; outline: as §2
Putative nitroreductase [19] = target: T1, Putative nitroreductase; test: Substrate activity at Staphylococcus saprophyticus nitroreductase expressed in Escherichia coli assessed as retention time […] at 150 uM by HPLC analysis (0 to 5 mins at 20 % ACN, 15 to 22 min at 80% ACN, 27-32 AT 20% ACN); format: ADME
Putative nitroreductase [20] = target: T1, Putative nitroreductase; test: Substrate activity at Staphylococcus saprophyticus nitroreductase expressed in Escherichia coli assessed as retention time in the presence of NADPH at 150 uM by HPLC analysis (0 to 5 mins at 20% ACN, 25 to 35 min at 80% ACN, 40 to 45 min at 20% ACN); format: ADME
Putative nitroreductase [21] = target: T1, Putative nitroreductase; test: Prodrug conversion assessed as Staphylococcus saprophyticus nitroreductase mediated P3 metabolite formation in presence of FDH cofactor regeneration system at 100 uM by HPLC analysis; format: ADME; conditions: isolated protein; outline: as §2
Putative nitroreductase [22] = target: T1, Putative nitroreductase; test: Prodrug conversion assessed as Staphylococcus saprophyticus nitroreductase mediated P1 metabolite formation in presence of FDH cofactor regeneration system at 100 uM by HPLC analysis; format: ADME; conditions: isolated protein; outline: as §2
Putative nitroreductase [23] = target: T1, Putative nitroreductase; test: Prodrug conversion assessed as Staphylococcus saprophyticus nitroreductase mediated P5 metabolite formation in presence of FDH cofactor regeneration system at 100 uM by HPLC analysis; format: ADME; conditions: isolated protein; outline: as §2
Putative nitroreductase [24] = target: T1, Putative nitroreductase; test: Prodrug conversion assessed as Staphylococcus saprophyticus nitroreductase mediated P4 metabolite formation in presence of FDH cofactor regeneration system at 100 uM by HPLC analysis; format: ADME; conditions: isolated protein; outline: as §2
[25] = target: T2, Staphylococcus saprophyticus nitroreductase; test: Substrate activity at Staphylococcus saprophyticus nitroreductase expressed in Escherichia coli assessed as half life in the presence of NADPH at 150 uM by HPLC analysis (0 to 5 mins at 20% ACN, 25 to 35 min at 80% ACN, 40 to 45 min at 20% ACN); format: ADME
[26] = target: T2, Staphylococcus saprophyticus nitroreductase; test: Substrate activity at Staphylococcus saprophyticus nitroreductase expressed in Escherichia coli assessed as half life […] at 150 uM by HPLC analysis (0 to 5 mins at 20 % ACN, 15 to 22 min at 80% ACN, 27-32 AT 20% ACN); format: ADME
Putative nitroreductase [27] = target: T1, Putative nitroreductase; test: Prodrug conversion assessed Staphylococcus saprophyticus nitroreductase expressed in Escherichia coli-mediated PP (4-(hydroxyamino)phenyl)(piperidin-1-yl)methanone metabolite formation by measuring retention time in presence of FDH cofactor regeneration system at 100 uM by HPLC analysis; format: ADME; outline: as §2
Putative nitroreductase [28] = target: T1, Putative nitroreductase; test: Prodrug conversion assessed Staphylococcus saprophyticus nitroreductase expressed in Escherichia coli-mediated (4-aminophenyl)(piperidin-1-yl)methanone metabolite formation by measuring retention time in presence of FDH cofactor regeneration system at 100 uM by HPLC analysis; format: ADME; outline: as §2
Putative nitroreductase [29] = target: T1, Putative nitroreductase; test: Prodrug conversion assessed Staphylococcus saprophyticus nitroreductase expressed in Escherichia coli-mediated PP (4-(hydroxyamino)phenyl)(piperidin-1-yl)methanone metabolite formation by measuring retention time of metabolite at 100 uM incubated for 15 mins by HPLC analysis; format: ADME; conditions: 0.25 h
Outline: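 Recombinant Ssap-NtrB, Ni-column purified, was used at 2.5 µg/mL. Substrate at 100 µM was reacted with 200 µM NADH in 25 mM Tris/Cl pH 7.5 with 10% DMSO at 25 °C for 15 min. The reaction was stopped 1:1 with cold acetonitrile and run on C18 RP-HPLC at 1 mL/min with a 20–80% ACN gradient. Peaks were detected at 254 and 340 nm.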

[30] = target: T2, Staphylococcus saprophyticus nitroreductase; test: Substrate activity at Staphylococcus saprophyticus nitroreductase expressed in Escherichia coli assessed as half life […] at 100 uM by HPLC analysis (0 to 5 mins at 20 % ACN, 15 to 22 min at 80% ACN, 27-32 AT 20% ACN); format: ADME

Structure (SMILES)	Retention_time (Putative nitroreductase [2]) [min]	Retention_time (Putative nitroreductase [3]) [min]	viability at 48 h, up to 150 µM [5] [%]	viability at 48 h, up to 150 µM [9] [%]	half-life at 100 µM [10] [min]	IC50 (PC-3 [13]) [nM]	viability at 48 h, up to 150 µM [15] [%]	solubility [16]	Activity (PC-3 [17])	further results
O=C(NC1CCC(NC(=O)c2ccc([N+](=O)[O-])cc2)CC1)c1ccc([N+](=O)[O-])cc1 (configuration not stated)	19.96	19.2	> 80	> 80	< 90	1.79	> 80	Soluble	Non-Toxic	Retention_time (Putative nitroreductase [1]): 13.48 min; Drug metabolism (Putative nitroreductase [4]): Metabolite_Notdetected; Retention_time (Putative nitroreductase [6]): 13.48 min; Drug metabolism (Putative nitroreductase [7]): Metabolite_Detected; Drug metabolism (Putative nitroreductase [8]): Metabolite_Notdetected; Retention_time (Putative nitroreductase [11]): 13.48 min; Retention_time (Putative nitroreductase [12]): 13.48 min; Drug metabolism (Putative nitroreductase [14]): Metabolite_Notdetected
CCN(C(C)=O)c1cc([N+](=O)[O-])cc([N+](=O)[O-])c1			> 80	51 to 80			> 80			Drug metabolism (Putative nitroreductase [18]): Metabolite_Detected; Retention_time (Putative nitroreductase [19]): 14.55 min; Retention_time (Putative nitroreductase [20]): 16.85 min; Drug metabolism (Putative nitroreductase [21]): Metabolite_Detected; Drug metabolism (Putative nitroreductase [22]): Metabolite_Detected; Drug metabolism (Putative nitroreductase [23]): Metabolite_Detected; Drug metabolism (Putative nitroreductase [24]): Metabolite_Detected; half-life [25]: < 1.2 min; half-life [26]: < 1.2 min
O=C(c1ccc([N+](=O)[O-])cc1)N1CCCCC1	18.22	17.81	> 80	> 80	< 1.2	1.81	> 80	Soluble	Non-Toxic	Retention_time (Putative nitroreductase [27]): 14 min; Retention_time (Putative nitroreductase [28]): 22.3 min; Retention_time (Putative nitroreductase [29]): 15.99 min; half-life [30]: < 90 min
